In assay [1] the test system is Puccinia triticina. In words: Antifungal activity against Puccinia recondita f. sp. tritici infected in wheat seedlings at 200 ppm relative to control. Type of assay: functional. The method, boiled down: (§1)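 Test suspension sprayed to run-off on Stevens wheat seedlings. Next day inoculated with a Puccinia recondita f. sp. tritici spore suspension. Held 24 h in a saturated atmosphere at 20 °C, then 7 days in a 20 °C growth chamber before disease rating. Rates in ppm. Given as percent control versus untreated control plants.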

Assay [2] has as its system Parastagonospora nodorum. As to the kind of experiment: Antifungal activity against Stagonospora nodorum infected in wheat seedlings at 2 ppm relative to control. Type of assay: functional. The method, boiled down: (§2)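 Wheat seedlings, treated the day before, inoculated with a Stagonospora nodorum spore suspension. Held in a saturated atmosphere at 20 °C for 48 h, then 5 days in a growth chamber at 22 °C, then disease rated. Rates in ppm. Scored as percent control relative to untreated control plants.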

Assay [3] relates to Parastagonospora nodorum. In words: Antifungal activity against Stagonospora nodorum infected in wheat seedlings at 40 ppm relative to control. Type of assay: functional. The method, boiled down:
as §2

The test system of assay [4] is Botrytis cinerea. As to the kind of experiment: Antifungal activity against Botryotinia fuckeliana infected in orange pixie tomato seedlings at 40 ppm relative to control. Type of assay: functional. The method, boiled down: (§3)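 Orange Pixie tomato seedlings sprayed to run-off with test suspension, then inoculated next day with a Botryotinia fuckeliana spore suspension. Kept saturated at 20 °C for 48 h, then 1 more day at 24 °C in a growth chamber before rating. Rates in ppm. Expressed as percent control relative to untreated control plants.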

The subject of assay [5] is Botrytis cinerea. In words: Antifungal activity against Botryotinia fuckeliana infected in orange pixie tomato seedlings at 2 ppm relative to control. Type of assay: functional. The method, boiled down: as §3
Assay [6] deals with Parastagonospora nodorum. In words: Antifungal activity against Stagonospora nodorum infected in wheat seedlings at 200 ppm relative to control. The class given is functional. The method, boiled down: as §2
The subject of assay [7] is Botrytis cinerea. In words: Antifungal activity against Botryotinia fuckeliana infected in orange pixie tomato seedlings at 200 ppm relative to control. The class given is functional. The method, boiled down: as §3
The subject of assay [8] is Parastagonospora nodorum. In words: Antifungal activity against Stagonospora nodorum infected in wheat seedlings at 10 ppm relative to control. The class given is functional. The method, boiled down: as §2
The subject of assay [9] is Puccinia triticina. In words: Antifungal activity against Puccinia recondita f. sp. tritici infected in wheat seedlings at 2 ppm relative to control. The class given is functional. The method, boiled down:
as §1

For assay [10], the target named is T1, Tubulin (Bos taurus) (UniProt Q6B856+Q862L2+Q862F3). In words: Induction of bovine tubulin polymerization at 3 uM by microplate reader. Type of assay: protein assay. The method, boiled down:
(§4)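 Purified bovine tubulin at 4 mg/ml in 80 mM PIPES pH 6.9, 0.5 mM EGTA, 2 mM MgCl2, 1 mM GTP. Compound added at reaction start at constant DMSO. Polymerization started at 37 °C and followed over time by absorbance at 340 nm. Controls: paclitaxel 10 µM (positive) and 0.5% DMSO (negative).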

The test system of assay [11] is Puccinia triticina. In words: Antifungal activity against Puccinia recondita f. sp. tritici infected in wheat seedlings at 40 ppm relative to control. The class given is functional. The method, boiled down:
as §1

In assay [12] the test system is Puccinia triticina. In words: Antifungal activity against Puccinia recondita f. sp. tritici infected in wheat seedlings at 10 ppm relative to control. The class given is functional. The method, boiled down:
as §1

For assay [13], the system named is Botrytis cinerea. As to the kind of experiment: Antifungal activity against Botryotinia fuckeliana infected in orange pixie tomato seedlings at 10 ppm relative to control. Type of assay: functional. The method, boiled down:
as §3

Assay [14] is described as follows: Antiproliferative activity against human Rhabdomyosarcoma cells after 96 hrs by MTS assay. Type of assay: functional, cell-based. As to conditions: Rhabdomyosarcoma cell. The method, boiled down: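 Rhabdomyosarcoma cells (ATCC CCL-136) seeded at 10,000 cells/well and allowed to adhere 1–3 h. Medium then replaced with compound-containing medium over a concentration range. Grown 96 h at 37 °C, 5% CO2. Viable cells read by MTS/PMS formazan after 3–4 h at 37 °C, absorbance 490 nm. Data normalized to solvent-only wells; IC50 in nM.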
In general terms: Formazan colour is commonly taken as a measure of viable cells.

Assay [15] concerns the target T1, Tubulin (Bos taurus). As to the kind of experiment: Induction of bovine tubulin polymerization at 10 uM by microplate reader. The class given is protein assay. The method, boiled down: as §4

For three compounds, Activity and IC50 results are on record in ChEMBL document CHEMBL3739347, “Tubulin modulating antifungal and antiproliferative pyrazinone derivatives” (Bioorg Med Chem, 2016).

Calls of active or inactive are those of the source. The calls are words filed in the database; no cut-off is given here.

Turning to `CC(C)Cn1c(-c2c(F)cc(F)cc2F)c(Cl)nc(-n2cccn2)c1=O`, the Activity in the assay with Puccinia triticina [1] worked out at 100%; in the assay on Parastagonospora nodorum [2], 0%; with Parastagonospora nodorum [3] it was 100%; in the assay on Botrytis cinerea [4], 100%; in the assay on Botrytis cinerea [5], 100%; in the assay on Parastagonospora nodorum [6], 100%. For the same compound, the Activity in the assay on Botrytis cinerea [7] stood at 100%; with Parastagonospora nodorum [8], 90%; in the assay on Puccinia triticina [9] it was 92%; in the assay with Puccinia triticina [11] it was 100%; with Puccinia triticina [12], 100%; with Botrytis cinerea [13], 100%. In addition, the outcome on Tubulin (Bos taurus) [10] was Active.

For the compound `CC(=O)O[C@H]1C(=O)[C@@]2(C)[C@H]([C@H](OC(=O)c3ccccc3)[C@]3(O)C[C@H](OC(=O)[C@H](O)[C@@H](NC(=O)c4ccccc4)c4ccccc4)C(C)=C1C3(C)C)[C@]1(OC(C)=O)CO[C@@H]1C[C@@H]2O` [PACLITAXEL], the figures for the Activity in the assay on Puccinia triticina [1], with Parastagonospora nodorum [6] and in the assay on Botrytis cinerea [7] were 95%, 91% and 0%, respectively. Inhibition in assay [14] was half-maximal at 8.4 nM (IC50). Further, on Tubulin (Bos taurus) [15], the result was Active.

On to `CC(C)Cn1c(-c2c(F)cccc2F)c(Cl)nc(-n2cccn2)c1=O`, for which the Activity in the assay on Parastagonospora nodorum [2] turned out to be 0%; in the assay on Parastagonospora nodorum [3], 99%; in the assay with Botrytis cinerea [4], 99%; in the assay on Botrytis cinerea [5] it was 75%; in the assay on Parastagonospora nodorum [8] it was 92%; with Puccinia triticina [9] it was 28%. Moreover, the figures for the Activity in the assay with Puccinia triticina [11], in the assay with Puccinia triticina [12] and in the assay with Botrytis cinerea [13] were 100%, 100% and 97%, respectively. For the same compound, the outcome on Tubulin (Bos taurus) [10] was Active.

In general, IC50 refers to the point on the concentration scale where inhibition reaches its midpoint. A low value points to greater potency in that assay.
